From PubChem BioAssay
Shown are actives, neighbours in structure and some others; about 5.8% of the full set was active somewhere.
IDH1 mut inh: inhibitors of human IDH1 R132H | AID 624101 | inhibition, % at 10 µM | 70,000 tested, 0.18% active | IDH1 R132H reductase, diaphorase/resazurin fluorescence, 60 min | O75874; in the data active means inhibition above about 34%; inconclusive means no clear call, values can overlap the other calls; inactive means below about 11%;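 further: 0% = DMSO and 100% = no enzyme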
T cruzi growth-1: blocks T. cruzi growth in NIH3T3 culture; T. cruzi beta-gal in NIH3T3, GalScreen luminescence, 90 h; inhibition, % at 8.34 µM; 77,000 tested, 5.9% active; AID 624255;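 active means mean inhibition above about 93%, with at least 55% of replicates each passing it, limit read from the data, passing the limit was not always enough; inconclusive means only one of those two conditions holds; inactive means neither condition holds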
Pf Dd2 growth: blocks growth of Plasmodium falciparum Dd2 parasites; 94,000 tested, 2.3% active; activity change, % at 10 µM; P. falciparum Dd2 growth, SYBR Green, 72 h; stronger effect = lower value; AID 1159554; in the data active means activity change below about -80%; inconclusive means no clear call, values can overlap the other calls
GASC1 inh: blocks human GASC-1 (KDM4C) demethylase activity; Q9H3R0; GST-KDM4C 2-372, H3K9me3 peptide, LANCE TR-FRET; inhibition, % at 12.5 µM; 96,000 tested, 0.15% active; AID 720574;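 active means mean replicate inhibition above about 25%, with at least 55% of replicates also reaching it, limit read from the data, passing the limit was not always enough; inconclusive means only one of those two conditions met; inactive means neither condition met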
Target sequence (Q9H3R0 2-372 limits assumed): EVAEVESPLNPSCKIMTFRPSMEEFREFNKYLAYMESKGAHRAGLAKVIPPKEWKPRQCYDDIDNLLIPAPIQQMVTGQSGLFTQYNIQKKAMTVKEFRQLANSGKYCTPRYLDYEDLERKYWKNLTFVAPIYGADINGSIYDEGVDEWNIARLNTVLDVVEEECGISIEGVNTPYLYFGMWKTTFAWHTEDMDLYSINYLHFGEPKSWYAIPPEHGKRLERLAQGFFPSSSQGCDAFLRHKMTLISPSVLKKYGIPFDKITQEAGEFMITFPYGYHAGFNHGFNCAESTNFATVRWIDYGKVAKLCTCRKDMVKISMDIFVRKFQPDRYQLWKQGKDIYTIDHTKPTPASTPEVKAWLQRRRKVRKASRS
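Material: N-terminal GST-fused human GASC-1 (KDM4C) fragment, residues 2-372. Input: 10 nM enzyme. Incubation: enzyme reaction 30 min, then detection 60 min, both room temperature. Doses: one test concentration per compound. Read-out basis: inhibition from TR-FRET ratio decrease. Detection: LANCE TR-FRET, excitation 340 nm, emissions 618 and 671 nm.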
T cruzi growth-2: Trypanosoma cruzi proliferation inhibition | shares compounds with T cruzi growth-1 | AID 651739 | T. cruzi beta-gal in NIH3T3, GalScreen luminescence, 90 h | inhibition, % at 8.35 µM | 5,600 tested, 72% active;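 active means mean replicate inhibition above about 95% and at least 55% of replicates individually reaching it, limit read from the data; inconclusive means only one of the two criteria is met; inactive means neither criterion is met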
T cruzi growth-3: Trypanosoma cruzi proliferation inhibition. inhibition, % at 2.09 µM. shares compounds with T cruzi growth-1. T. cruzi beta-gal in NIH3T3, GalScreen luminescence, 90 h. 5,600 tested, 21% active. AID 651740;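 active means mean inhibition above about 95%, with at least 55% of replicates also reaching it, limit read from the data; inconclusive means meets just one of the two conditions; inactive means meets neither condition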;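 further: plate controls were neutral control median for no effect and positive control median for full effect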
NIH3T3 tox: cytotoxicity in mouse NIH/3T3 fibroblasts. 5,600 tested, 14% active. shares compounds with T cruzi growth-1. AID 651742. cytotoxicity (signal decrease), % at 8.35 µM. NIH/3T3 viability, CellTiter-Glo ATP luminescence, 90 h;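 active means mean signal decrease across replicates above about 35% based on untreated-well scatter, with enough replicates individually passing, limit read from the data; inconclusive means no rule stated though some were filed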;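 further: 0% = median of neutral control wells and 100% = median of positive control wells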
3T3 cytotox 2: NIH/3T3 (mouse) viability loss. shares compounds with T cruzi growth-1. NIH/3T3 viability, CellTiter-Glo ATP luminescence, 90 h. inhibition, % at 24.9 µM. 5,600 tested, 56% active. AID 651744;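 active means mean loss of cell viability signal at or above a set limit, and enough replicates individually reaching it; inconclusive means meets only the mean limit or only the replicate share; inactive means meets neither condition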;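 further: 0% = median of neutral control wells and 100% = median of positive control wells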
* hit, by the source's call; ? = inconclusive; · = not tested or not shown.

SMILES	IDH1 mut inh	T cruzi growth-1	Pf Dd2 growth	GASC1 inh	T cruzi growth-2	T cruzi growth-3	NIH3T3 tox	3T3 cytotox 2
C[C@@H]1CN([C@@H](C)CO)S(=O)(=O)c2ccc(/C=C/c3ccccc3)cc2O[C@H]1CN(C)C(=O)Nc1cccc(F)c1	-3	127*	-50	0	95*	97*	49*	80*
CO[C@@]12[C@@H]3NC3CN1C1=C(C(=O)C(N)=C(C)C1=O)[C@@H]2COC(N)=O (some centres undefined)	0	·	·	·	·	·	·	·
Cc1cc(-c2ccccc2)nc(SCC(=O)Nc2ccc(I)cc2)n1	0	·	·	·	·	·	·	·
C[C@@H]1CN([C@H](C)CO)S(=O)(=O)c2ccc(C#Cc3ccc(F)cc3)cc2O[C@@H]1CN(C)C(=O)NC1CCCC1	-1	114*	-50	-2	?	85	14	104*
CO[C@@H](CN(C)C(=O)Nc1ccc(Cl)cc1)[C@H](C)CN(Cc1ccccc1Cl)[C@@H](C)CO	0	94	-31	0	·	·	·	·
COc1cccc(-c2ccc3c(c2)[C@H]2[C@H](CCN2S(=O)(=O)c2ccc(F)cc2)[C@H](CO)N3C)c1	·	101*	8	-1	103*	100*	32	6
Fc1ccc(-c2ccc(C3[C@@H]4CN(Cc5cccc(F)c5)C[C@H]3N4)cc2)cc1 (some centres undefined)	·	·	-21	2	·	·	·	·
OC[C@H]1[C@H](c2ccc(C#Cc3cccnc3)cc2)[C@H]2CN(Cc3ccccc3F)CCCCN21	·	110*	-71	2	107*	79	16	103*
CNC[C@@H]1Oc2ncc(C#CCC3CCCC3)cc2C(=O)N([C@H](C)CO)C[C@H]1C	-1	?	-52	0	109*	?	-2	106*
C[C@H](CO)N1C[C@H](C)[C@@H](CN(C)Cc2ccc(C(=O)Nc3ccccc3N)cc2)Oc2c(NS(=O)(=O)c3ccccc3)cccc2C1=O	0	·	-37	0	·	·	·	·
COc1ccc(CN(C)C[C@H]2OCCCC[C@H](C)Oc3ccc(NC(=O)Nc4ccc(C(F)(F)F)cc4)cc3C(=O)N([C@@H](C)CO)C[C@H]2C)cc1	·	59	-75	·	·	·	·	·
C[C@H](CO)N1C[C@H](C)[C@H](CN(C)S(=O)(=O)c2ccccc2)Oc2ncc(C#Cc3ccc(F)cc3)cc2C1=O	-1	?	-57	-3	107*	54	21	16
C[C@@H]1CCCCO[C@@H](CN(C)C(=O)Nc2cccc3ccccc23)[C@H](C)CN([C@H](C)CO)C(=O)c2cc(NC(=O)c3ccccc3)ccc2O1	·	103*	-59	-2	101*	?	-18	-6
C[C@H](CO)N1C[C@H](C)[C@H](CN(C)C(=O)Nc2cccc(C(F)(F)F)c2)OCc2ccccc2-c2ccccc2C1=O	-2	74	-32	-1	·	·	·	·
C[C@@H]1CCCCO[C@H](CN(C)Cc2ccc(C(=O)O)cc2)[C@H](C)CN([C@H](C)CO)C(=O)c2cc(NC(=O)Nc3ccc(C(F)(F)F)cc3)ccc2O1	·	45	-46	0	·	·	·	·
COc1ccc2c3c([nH]c2c1)[C@@H](CO)N(C(=O)Nc1ccc(F)cc1)CC31CN(Cc2ccc(F)cc2)C1	·	·	-67	0	·	·	·	·
C[C@H](CO)N1C[C@H](C)[C@H](CN(C)Cc2ccccc2)Oc2c(NC(=O)c3nc4ccccc4s3)cccc2C1=O	0	99*	-25	-1	103*	47	-4	?
C[C@@H]1CCCCO[C@H](CN(C)Cc2ccncc2)[C@H](C)CN([C@H](C)CO)C(=O)c2cc(NC(=O)C3CCCCC3)ccc2O1	·	22	·	-1	·	·	·	·
COc1ccc(S(=O)(=O)Nc2ccc3c(c2)CC(=O)N([C@H](C)CO)C[C@H](C)[C@@H](CN(C)S(=O)(=O)c2ccc(OC)cc2)O3)cc1	-3	9	-49	7	·	·	·	·
CN1c2ccc(C#Cc3cccnc3)cc2[C@@H]2[C@@H](CCN2C(=O)C2CCCC2)[C@H]1CO	·	·	-66	6	·	·	·	·
CC(=O)c1ccc(NC(=O)CSc2nnc(C34CC5CC(CC(C5)C3)C4)n2C)cc1	0	·	·	·	·	·	·	·
C[C@@H]1CN([C@H](C)CO)S(=O)(=O)c2ccc(C#Cc3ccccn3)cc2O[C@@H]1CN(C)Cc1ccc(F)cc1	0	116*	-24	-5	105*	64	11	24*
O=C(COc1ccc(Cl)cc1)Nc1ccc(O)cc1C(=O)O	-1	·	·	·	·	·	·	·
COc1ccc(S(=O)(=O)N(C)C[C@H]2OCCCC[C@H](C)Oc3ccc(NC(=O)Cc4ccccc4)cc3C(=O)N([C@@H](C)CO)C[C@@H]2C)cc1	·	?	-83*	-4	107*	43	-10	-18
O=S(=O)(Cc1ccccc1)N1CCCCN2[C@H](C1)[C@H](c1ccc(-c3ccncc3)cc1)[C@@H]2CO	·	-26	-22	1	·	·	·	·
SMILES	IDH1 mut inh	T cruzi growth-1	Pf Dd2 growth	GASC1 inh	T cruzi growth-2	T cruzi growth-3	NIH3T3 tox	3T3 cytotox 2
C[C@H]1CN([C@@H](C)CO)S(=O)(=O)c2ccc(C#Cc3ccccc3F)cc2O[C@@H]1CN(C)C(=O)Cc1ccccc1	1	121*	-70	-3	106*	107*	12	103*
CC(C)NC(=O)N1[C@H](CO)[C@H](c2ccc(C#CC3CC3)cc2)[C@@H]1C#N	·	76	2	-1	·	·	·	·
C[C@H]1CN([C@@H](C)CO)S(=O)(=O)c2ccc(C#CC3CC3)cc2O[C@H]1CN(C)C(=O)c1ccncc1	0	110*	-49	2	96*	81	13	30*
COc1cc(F)ccc1S(=O)(=O)NC1CC(C)(C)NC(C)(C)C1	0	·	·	·	·	·	·	·
Cc1sc(NC(=O)c2cc(-c3cccnc3)nc3ccc(Cl)cc23)c(C(N)=O)c1-c1ccccc1	0	·	·	·	·	·	·	·
COc1ccc(S(=O)(=O)N(C)C[C@H]2Oc3cc(C#CC4CC4)ccc3S(=O)(=O)N([C@@H](C)CO)C[C@@H]2C)cc1	1	102*	-73	1	97*	91	53*	67*
COc1ccc(NC(=O)N2CCCCN3[C@@H](CO)[C@H](c4ccc(C#Cc5ccccc5)cc4)[C@@H]3C2)cc1	·	67	-75	·	·	·	·	·
CN1C(=O)c2cc(NC(=O)c3ccc(F)c(F)c3)ccc2OC[C@@H]2O[C@H](CC(=O)N[C@@H]3CCN(Cc4ccccc4)C3)CC[C@H]21	·	106*	·	0	114*	50	-14	-10
